Test results taken from ChEMBL document CHEMBL1126317, “2-(aminoalkyl)-5-nitropyrazolo[3,4,5-kl]acridines, a new class of anticancer agents” (1992).
pIC50: −log10 of the molar value.

Tests used:
Assay type in all cases: functional
L1210 = experiment: In vitro antitumor activity against L1210 leukemia cell line.; conditions: Mus musculus, read-out: ID50 (the source's name)
Mus musculus [1] = experiment: In vivo antitumor activity of the compound(ip, 6.25 mg/kg for 5 days) against CD2F1 mice implanted intraperitoneally with P388 leukemia cells; Day 30 survivors=5/6; conditions: route intraperitoneal
Mus musculus [2] = experiment: In vivo antitumor activity of the compound(ip, 6.25 mg/kg for 5 days) against CD2F1 mice implanted intraperitoneally with P388 leukemia cells.; conditions: route intraperitoneal
[3] = Ratio of the ID50's showing antitumor activity against HCT-8 and L1210 leukemia cell lines.
Summary of the method: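 Ratio taken as ID50 in HCT-8 cells divided by ID50 in L1210 cells, both ID50s expressed as molar concentrations.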

HCT-8 = experiment: In vitro antitumor activity against HCT-8 colon cancer cell line.; conditions: Homo sapiens, read-out: ID50 (the source's name)
Mus musculus [4] = experiment: In vivo antitumor activity of the compound(ip, 6.25 mg/kg for 5 days) against CD2F1 mice implanted intraperitoneally with P388 leukemia cells; Day 30 survivors=6/6; conditions: route intraperitoneal
Mus musculus [5] = experiment: In vivo antitumor activity of the compound(ip, 12.5 mg/kg for 5 days) against CD2F1 mice implanted intraperitoneally with P388 leukemia cells; Day 30 survivors=3/6; conditions: route intraperitoneal
Mus musculus [6] = experiment: In vivo antitumor activity of the compound(ip, 12.5 mg/kg for 5 days) against CD2F1 mice implanted intraperitoneally with P388 leukemia cells.; conditions: route intraperitoneal
Mus musculus [7] = experiment: In vivo antitumor activity of the compound(ip, 3.12 mg/kg for 5 days) against CD2F1 mice implanted intraperitoneally with P388 leukemia cells; Day 30 survivors=1/6; conditions: route intraperitoneal
Mus musculus [8] = experiment: In vivo antitumor activity of the compound(ip, 3.12 mg/kg for 5 days) against CD2F1 mice implanted intraperitoneally with P388 leukemia cells.; conditions: route intraperitoneal
Mus musculus [9] = experiment: In vivo antitumor activity of the compound(ip, 12.5 mg/kg for 5 days) against CD2F1 mice implanted intraperitoneally with P388 leukemia cells; Day 30 survivors=2/6; conditions: route intraperitoneal
Mus musculus [10] = experiment: In vivo antitumor activity of the compound(ip, 3 mg/kg for 5 days) against CD2F1 mice implanted intraperitoneally with P388 leukemia cells.; conditions: route intraperitoneal
Mus musculus [11] = experiment: In vivo antitumor activity of the compound(ip, 3.12 mg/kg for 5 days) against CD2F1 mice implanted intraperitoneally with P388 leukemia cells; Day 30 survivors=4/6; conditions: route intraperitoneal

## CCN(CC)CCN1Nc2c3cc(OC(=O)C(C)(C)C)ccc3nc3c([N+](=O)[O-])ccc1c23.CS(=O)(=O)O
L1210
  pIC50: 9.00
Mus musculus [1]
  Activity: 5
Mus musculus [2]
  T/C: 283%
[3]
  Ratio: 0.97
HCT-8
  pIC50: 8.01

## CS(=O)(=O)O.O=[N+]([O-])c1ccc2c3c(c4cc(O)ccc4nc13)NN2CCNCCO
L1210
  pIC50: 8.32
Mus musculus [4]
  Activity: 6
Mus musculus [2]
  T/C: 275%

## CCN(CC)CCN1Nc2c3c(Cl)c(OC)ccc3nc3c([N+](=O)[O-])ccc1c23.CS(=O)(=O)O
L1210
  pIC50: 7.21
Mus musculus [5]
  Activity: 3
Mus musculus [6]
  T/C: 230%

## CC(=O)Oc1ccc2c(c1)-c1nn(CCN3CCCC3)c3ccc([N+](=O)[O-])c(c13)N2.CS(=O)(=O)O
L1210
  pIC50: 8.66
Mus musculus [7]
  Activity: 1
Mus musculus [8]
  T/C: 236%

## CCN(CC)CCN1Nc2c3cc(O[Si](C)(C)C(C)(C)C)ccc3nc3c([N+](=O)[O-])ccc1c23.CS(=O)(=O)O
L1210
  pIC50: 8.77
Mus musculus [9]
  Activity: 2
Mus musculus [6]
  T/C: 228%

## CCN(CC)CCN1Nc2c3cc(O)ccc3nc3c([N+](=O)[O-])ccc1c23.CS(=O)(=O)O
L1210
  pIC50: 8.70
Mus musculus [10]
  T/C: 180%
[3]
  Ratio: 6.5
HCT-8
  pIC50: 7.89

## CCN(CC)CCN1Nc2c3cc(OC(C)=O)ccc3nc3c([N+](=O)[O-])ccc1c23.CS(=O)(=O)O
L1210
  pIC50: 8.42
Mus musculus [11]
  Activity: 4
Mus musculus [8]
  T/C: 283%
[3]
  Ratio: 1.4
HCT-8
  pIC50: 8.28
